We go through one compound from ChEMBL document CHEMBL5032510, “Identification of Novel Fused Heteroaromatics-Based MALT1 Inhibitors by High-Throughput Screening to Treat B Cell Lymphoma” (J Med Chem, 2021).

The source made the active and inactive calls. The calls are words filed in the database; no cut-off is given here.

Series [1] can be described thus: Induction of apoptosis in human HBL1 cells assessed as viable cells at 2 uM measured after 24 hrs by Annexin V-FITC/ Propidium iodide staining based flow cytometry (reference value: 88.1%). In kind it is functional. The following applies: read-out: Activity. In general terms: A flow cytometer gives signals particle by particle.
Series [2] concerns the target T1, Mucosa-associated lymphoid tissue lymphoma translocation protein 1 (Homo sapiens, UniProt Q9UDY8).
T1 sequence (Q9UDY8 whole entry): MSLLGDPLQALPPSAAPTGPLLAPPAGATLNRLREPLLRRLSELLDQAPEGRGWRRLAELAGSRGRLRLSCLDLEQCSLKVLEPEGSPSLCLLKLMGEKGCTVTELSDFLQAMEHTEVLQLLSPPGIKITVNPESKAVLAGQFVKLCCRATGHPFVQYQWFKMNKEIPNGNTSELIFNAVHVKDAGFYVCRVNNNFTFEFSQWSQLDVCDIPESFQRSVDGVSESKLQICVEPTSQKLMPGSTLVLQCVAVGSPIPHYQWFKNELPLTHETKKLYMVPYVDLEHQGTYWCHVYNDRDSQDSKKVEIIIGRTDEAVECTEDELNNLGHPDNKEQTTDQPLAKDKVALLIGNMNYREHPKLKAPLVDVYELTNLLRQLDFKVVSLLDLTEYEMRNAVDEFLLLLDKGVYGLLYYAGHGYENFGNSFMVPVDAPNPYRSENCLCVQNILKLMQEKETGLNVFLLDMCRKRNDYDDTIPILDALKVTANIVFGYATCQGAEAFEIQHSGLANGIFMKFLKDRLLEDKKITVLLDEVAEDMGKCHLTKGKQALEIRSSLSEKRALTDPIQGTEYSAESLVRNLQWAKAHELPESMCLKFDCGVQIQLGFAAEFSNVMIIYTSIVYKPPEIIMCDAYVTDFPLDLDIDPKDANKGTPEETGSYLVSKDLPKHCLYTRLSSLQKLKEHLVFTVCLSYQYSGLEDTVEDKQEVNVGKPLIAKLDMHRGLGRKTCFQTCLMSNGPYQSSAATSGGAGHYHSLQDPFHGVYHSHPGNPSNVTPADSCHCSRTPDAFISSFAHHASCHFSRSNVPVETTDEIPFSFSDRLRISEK
In words: Inhibition of N-terminal his-tagged GCN4 leucine zipper fused human MALT1 […] expressed in Escherichia coli using Ac-LVSR-AMC as substrate by HTS assay.

The nature of series [3]: Antiproliferative activity against human HBL1 cells assessed as inhibition of cell growth incubated for 72 hrs by Celltiter-Glo luminescent assay. The format is functional. The gist of the method:
(§1)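 Exponentially growing cells were seeded at 1 × 10⁴ per 100 μL. HBL-1 and TMD8 were kept in RPMI with 10% FBS, 2 mM glutamine and 10 mM HEPES; OCI-LY1 in Iscove's medium with 20% FBS; all at 37 °C and 5% CO2. Cells were exposed to DMSO or 2-fold serial dilutions from 100 μM for 72 h, in triplicate on one plate. CellTiter-Glo luminescence was read after 1 h. Growth inhibition was calculated against control, accounting for initial cell number, and GI50 was fitted.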

The test system of series [4] is OCI-Ly1. The series is described as follows: Antiproliferative activity against human OCI-Ly1 cells assessed as inhibition of cell growth incubated for 72 hrs by Celltiter-Glo luminescent assay. In kind it is functional. The essentials:
as §1
(In ATP-based viability assays light output follows the ATP content of the culture.)

Series [5] in a line: Induction of apoptosis in human HBL1 cells assessed as late apoptotic cells at 2 uM measured after 24 hrs by Annexin V-FITC/ Propidium iodide staining based flow cytometry (reference value: 4.77%). In kind it is functional.
Series [6] concerns TMD8. The series is described as follows: Induction of apoptosis in human TMD8 cells assessed as viable cells at 5 uM measured after 24 hrs by Annexin V-FITC/ Propidium iodide staining based flow cytometry (reference value: 90.8%). The following applies: read-out: Activity. In kind it is functional.
Series [7] concerns OCI-Ly1. In words: Induction of apoptosis in human OCI-Ly1 cells assessed as viable cells at 10 uM measured after 24 hrs by Annexin V-FITC/ Propidium iodide staining based flow cytometry (reference value: 97.8%). In kind it is functional. The following applies: read-out: Activity.
The test system of series [8] is OCI-Ly1. The series is described as follows: Induction of apoptosis in human OCI-Ly1 cells assessed as dead cells at 2 uM measured after 24 hrs by Annexin V-FITC/ Propidium iodide staining based flow cytometry (reference value: 0.365%). The format is functional.
Series [9] deals with OCI-Ly1. In words: Induction of apoptosis in human OCI-Ly1 cells assessed as dead cells at 10 uM measured after 24 hrs by Annexin V-FITC/ Propidium iodide staining based flow cytometry (reference value: 0.365%). The format is functional.
Series [10] has as its system TMD8. The series is described as follows: Induction of apoptosis in human TMD8 cells assessed as increase in cleaved PARP level measured after 12 hrs by Western blot analysis. The format is functional, cell-based. The gist of the method: (§2)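 HBL1, TMD8 or OCI-LY1 cells were exposed to DMSO or compound for 12 h. Cleaved PARP and caspase-3 were probed by western blot with HRP-conjugated secondary antibodies and chemiluminescent detection. Each lane held 20−75 μg total protein.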
A general note: Immunoblotting shows a protein as a band on a membrane.

Series [11] relates to TMD8. In words: Induction of apoptosis in human TMD8 cells assessed as increase in cleaved caspase 3 level measured after 12 hrs by Western blot analysis. The format is functional, cell-based. The essentials: as §2
Series [12] has as its target Nuclear factor NF-kappa-B complex (Homo sapiens) (UniProt Q00653+P19838+Q04206). In words: Inhibition of NF-kappab signaling in human TMD8 cells assessed as reduction in phosphorylation of IkappaB-alpha at 8 uM preincubated for 30 mins followed by MG-132 addition and measured after 2 hrs by Western blot analysis. In kind it is cell-based. The following applies: time 2.5 hrs. The essentials: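 HBL1, TMD8 and OCI-LY1 cells pretreated 30 min with inhibitor (4 and 8 μM), then given 10 μM proteasome inhibitor MG-132 for 2 h. Lysates (20−75 μg protein) run on SDS-PAGE, blotted to PVDF and probed for RelB, IκBα and phospho-IκBα, with β-actin as loading control; HRP secondary, chemiluminescence detection.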

Series [13] in a line: Tmax in CD-1 mouse at 10 mg/kg, po by LC-MS/MS analysis. The format is ADME, organism-based. Conditions: in vivo. The essentials: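 Male ICR (CD-1) mice (n = 9). Compound formulated in 5% DMSO + 5% Tween-80 in 90% saline and dosed 10 mg/kg po, 1 mg/kg ip or 1 mg/kg iv. Blood drawn from the jugular vein at set time points and held on ice. Plasma separated by centrifugation and stored at −80 °C before parameter derivation.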

Series [14] in a line: AUC (0 to t) in CD-1 mouse at 1 mg/kg, ip by LC-MS/MS analysis. In kind it is ADME, organism-based. On the set-up: dose 1 mg/kg. The following applies: in vivo. The gist of the method:
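Compound formulated in 5% DMSO + 5% Tween-80 in 90% saline and given to male ICR (CD-1) mice (n = 9) at 10 mg/kg po, 1 mg/kg ip or 1 mg/kg iv. Blood was drawn via the jugular vein at set time points and held on ice. Plasma was separated by centrifugation and stored at −80 °C before PK parameters were derived.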

Series [15] relates to TMD8. In words: Antitumor activity against human TMD8 cells xenografted in NCG mouse assessed as tumor growth inhibition at 30 mg/kg/day, ip measured every 2 days for 13 days by caliper method relative to control. In kind it is functional. Conditions: 312 h, time 13 day, read-out: TGI.

Sequence of Nuclear factor NF-kappa-B complex (Homo sapiens) (P19838 whole entry, looked up): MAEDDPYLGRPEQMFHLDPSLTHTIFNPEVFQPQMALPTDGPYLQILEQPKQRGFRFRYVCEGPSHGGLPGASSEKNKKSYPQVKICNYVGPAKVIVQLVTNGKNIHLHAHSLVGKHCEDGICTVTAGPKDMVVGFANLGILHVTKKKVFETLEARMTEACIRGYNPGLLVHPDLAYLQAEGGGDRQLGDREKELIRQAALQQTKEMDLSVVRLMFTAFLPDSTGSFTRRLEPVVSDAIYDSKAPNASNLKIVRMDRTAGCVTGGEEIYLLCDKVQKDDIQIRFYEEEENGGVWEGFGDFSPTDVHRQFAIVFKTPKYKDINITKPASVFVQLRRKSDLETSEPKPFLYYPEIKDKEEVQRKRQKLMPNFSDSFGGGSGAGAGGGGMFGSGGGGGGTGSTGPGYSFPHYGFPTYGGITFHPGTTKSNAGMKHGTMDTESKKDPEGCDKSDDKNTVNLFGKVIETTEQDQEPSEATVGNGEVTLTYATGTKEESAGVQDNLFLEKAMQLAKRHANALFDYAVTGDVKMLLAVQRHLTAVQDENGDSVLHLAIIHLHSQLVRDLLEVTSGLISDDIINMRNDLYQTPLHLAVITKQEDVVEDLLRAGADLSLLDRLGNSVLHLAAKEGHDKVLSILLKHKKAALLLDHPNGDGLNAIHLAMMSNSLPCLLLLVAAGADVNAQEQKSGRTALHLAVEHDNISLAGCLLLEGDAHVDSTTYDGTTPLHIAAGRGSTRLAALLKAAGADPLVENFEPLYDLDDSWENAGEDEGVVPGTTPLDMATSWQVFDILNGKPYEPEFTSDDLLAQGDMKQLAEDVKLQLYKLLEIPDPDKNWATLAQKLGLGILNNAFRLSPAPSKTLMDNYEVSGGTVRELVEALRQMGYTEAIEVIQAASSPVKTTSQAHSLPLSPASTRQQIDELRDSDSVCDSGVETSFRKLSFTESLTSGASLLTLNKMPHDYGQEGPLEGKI
Sequence of Nuclear factor NF-kappa-B complex (Homo sapiens) (Q00653 whole entry, looked up): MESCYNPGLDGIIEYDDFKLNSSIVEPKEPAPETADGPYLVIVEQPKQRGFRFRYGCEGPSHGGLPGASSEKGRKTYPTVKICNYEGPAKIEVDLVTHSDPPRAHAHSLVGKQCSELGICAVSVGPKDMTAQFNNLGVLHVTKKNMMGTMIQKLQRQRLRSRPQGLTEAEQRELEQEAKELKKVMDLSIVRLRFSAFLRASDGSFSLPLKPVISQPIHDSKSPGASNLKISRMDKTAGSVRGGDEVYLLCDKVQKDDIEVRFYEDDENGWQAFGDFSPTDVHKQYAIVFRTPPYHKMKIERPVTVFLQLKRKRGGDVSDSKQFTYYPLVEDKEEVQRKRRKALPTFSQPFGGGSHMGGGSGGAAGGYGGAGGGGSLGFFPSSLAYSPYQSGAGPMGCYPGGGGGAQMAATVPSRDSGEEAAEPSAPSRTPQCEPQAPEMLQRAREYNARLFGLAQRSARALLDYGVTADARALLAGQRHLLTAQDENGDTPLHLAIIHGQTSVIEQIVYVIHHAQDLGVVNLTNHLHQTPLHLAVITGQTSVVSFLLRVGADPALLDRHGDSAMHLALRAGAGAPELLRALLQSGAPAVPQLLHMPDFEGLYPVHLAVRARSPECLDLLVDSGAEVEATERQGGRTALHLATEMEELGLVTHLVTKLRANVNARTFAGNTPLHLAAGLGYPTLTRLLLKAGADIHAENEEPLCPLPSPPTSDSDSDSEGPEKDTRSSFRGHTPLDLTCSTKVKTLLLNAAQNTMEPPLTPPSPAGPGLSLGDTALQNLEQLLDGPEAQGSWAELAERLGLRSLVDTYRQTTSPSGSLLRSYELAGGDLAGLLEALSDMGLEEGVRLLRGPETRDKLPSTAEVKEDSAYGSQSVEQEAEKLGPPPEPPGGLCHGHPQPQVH
Sequence of Nuclear factor NF-kappa-B complex (Homo sapiens) (Q04206 whole entry, looked up): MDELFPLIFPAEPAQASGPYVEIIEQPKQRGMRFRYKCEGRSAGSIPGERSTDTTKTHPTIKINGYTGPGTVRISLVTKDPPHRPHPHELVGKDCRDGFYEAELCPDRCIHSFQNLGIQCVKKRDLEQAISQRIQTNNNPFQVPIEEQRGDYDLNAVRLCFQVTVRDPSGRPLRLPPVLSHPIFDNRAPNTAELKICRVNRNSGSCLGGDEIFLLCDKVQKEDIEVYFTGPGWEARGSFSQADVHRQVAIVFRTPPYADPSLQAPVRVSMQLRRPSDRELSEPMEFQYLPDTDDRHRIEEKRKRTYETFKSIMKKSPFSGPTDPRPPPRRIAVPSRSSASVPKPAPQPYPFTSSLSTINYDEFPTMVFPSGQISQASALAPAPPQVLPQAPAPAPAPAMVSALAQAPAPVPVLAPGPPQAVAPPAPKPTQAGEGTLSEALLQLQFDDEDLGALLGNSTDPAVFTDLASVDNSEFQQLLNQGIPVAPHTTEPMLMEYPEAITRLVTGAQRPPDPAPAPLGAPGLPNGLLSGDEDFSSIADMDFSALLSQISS

The IC50 is the concentration at which inhibition is half-maximal. A higher IC50 goes with a need for much substance. A word on the GI50: it is the concentration at which growth is held to half of that of the control. For orientation: Tmax means the time at which the peak concentration occurs. As a reminder, the AUC(0-t) is the area under the concentration-time curve up to a stated or last time point. A higher AUC(0-t) goes with more exposure. `COc1ccc(OC)c(NC(=O)c2sc(=S)n(-c3ccc(C(F)(F)F)cc3)c2NC(=O)CCl)c1`: the viability at 2 µM in [1] came out at 85.8%. Also, the IC50 in series [2] is 5.3 µM. For the same compound, the GI50 in series [3] was 1 µM; in the series with OCI-Ly1 [4], 10.7 µM. For the same compound, the Activity in series [5] was 5.5%; with OCI-Ly1 [8], 0.011%; in the series on OCI-Ly1 [9] it was 0.337%; in the series with TMD8 [10], “Dose-Dependent Effect”; in the series with TMD8 [11], “Dose-Dependent Effect”. In addition, the viability at 5 µM in the series with TMD8 [6] worked out at 14.8%. For the same compound, in the series on OCI-Ly1 [7], the viability at 10 µM was determined as 95.5%. For the same compound, the inhibition result in series [12] is “Active”. Further, the Tmax in series [13] turned out to be 3 h. This compound also showed an AUC(0-t) in series [14] of 732 ng·h/mL. Further, the inhibition in vivo at 30 mg/kg/day in the series on TMD8 [15] came to 31%.
